Source: PubChem BioAssay (several laboratories)
AHR activator: human AHR activation; AHR-responsive luciferase reporter cells, luminescence; activation, % at 5 µM; 320,000 compounds, 2.5% hits; in the data active = activation above about 47%;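 also: 0% = vehicle wells and 100% = reference agonist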
STAT3 act: increases IL-6 driven STAT3 reporter signal. U3A cells, IL-6 STAT3-luciferase reporter, luminescence; 100% = signal with IL-6 EC80 alone. activation (% of control), % at 5.6 µM. 190,000 compounds, 0.91% hits. AID 871;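 active = activation above the screen-wide mean of compound activation plus 3 SD, cut at about 130% in these data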;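 also: 0% = background luminescence of wells with medium and substrate only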
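Material: STAT3-luciferase reporter U3A cells; Probe or stimulus: IL-6 (33 ng/mL); Incubation: compound pre-incubation 1 h before IL-6, then 6 h stimulation at 37 °C; Technique: luminescence from STAT3-driven luciferase reporter; Evaluation: % activation versus median of IL-6-stimulated wells; Controls: IL-6-only high control.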
FXIa inh: inhibitors of human coagulation factor XIa | purified FXIa, Boc-Glu-Ala-Arg-AMC fluorogenic substrate | 220,000 compounds, 0.14% hits | inhibition, % at 5 µM;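 active = inhibition of at least 40%; inactive = inhibition below 40%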;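 also: fluorescence of freed AMC excited at 355 nm; 0% = enzyme without compound and 100% = no enzyme blank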
FXIIa inh: inhibitors of human coagulation factor XIIa; P00748; purified FXIIa, Boc-QGR-AMC fluorogenic substrate, 2 h; inhibition, % at 5 µM; 220,000 compounds, 0.3% hits; AID 800; in the data active = inhibition above about 40%;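 also: 0% = enzyme with no compound and 100% = blank without enzyme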
thrombin 1536: inhibitors of human thrombin; AID 1046; inhibition, % at 5 µM; alpha-thrombin, Boc-VPR-AMC fluorogenic substrate cleavage; P00734; 220,000 compounds, 0.26% hits;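 active = inhibition at or above 40%; inactive = inhibition below 40%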;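 also: 0% = enzyme with no compound and 100% = wells without enzyme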
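signal = AMC fluorescence, 355/460 nm | material = human alpha-thrombin enzyme | control set = enzyme without compound as high, wells lacking enzyme as low | times = reaction at room temperature | read-out basis = percent inhibition scaled between no-compound controls and no-enzyme blanks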
KLK5 inh: blocks human kallikrein 5 protease activity | Q9Y337 | AID 873 | recombinant hK5, fluorogenic AMC substrate cleavage | inhibition, % at 5 µM | 210,000 compounds, 0.59% hits;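 active = inhibition of 40% or more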;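 also: 0% = enzyme controls without compound and 100% = no-enzyme blanks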
Target sequence (Q9Y337 67-293 limits assumed): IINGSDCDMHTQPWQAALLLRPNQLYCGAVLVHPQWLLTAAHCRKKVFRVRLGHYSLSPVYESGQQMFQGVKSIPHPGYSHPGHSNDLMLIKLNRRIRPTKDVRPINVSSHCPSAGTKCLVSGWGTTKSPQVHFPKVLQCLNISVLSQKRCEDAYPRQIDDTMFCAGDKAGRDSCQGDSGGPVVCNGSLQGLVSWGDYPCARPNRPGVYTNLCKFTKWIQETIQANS
Active calls of the source: *; / = no result given. Shown are actives, neighbours in structure and some others; about 3.5% of the full set was active somewhere.

SMILES	AHR activator	STAT3 act	FXIa inh	FXIIa inh	thrombin 1536	KLK5 inh
O=C(N/N=C/c1cn[nH]c1-c1ccccc1)c1ccco1	65*	95	6	5	3	-11
C=CCOC(=O)C(C#N)c1nc2ccccc2nc1N1CCN(Cc2ccccc2)CC1 (stereo unspecified)	4	99	3	-8	6	46*
CC(=O)Nc1cc2nn(-c3ccccc3)nc2cc1Cl	57*	89	-11	1	-7	-3
CCOc1ccccc1NC(=O)c1c(Br)cnn1C	59*	100	-1	3	-3	-4
CC(NC(=O)NCc1cccnc1)(C(F)(F)F)C(F)(F)F	0	102	-2	0	2	-6
COc1ccc(-c2nc(C#N)c(NCCCn3ccnc3)o2)cc1OC	70*	108	20	26	1	-26
CCc1c(C)nc2ncnn2c1N1CCC(C(=O)Nc2ccccc2)CC1	-5	82	18	53*	-6	-2
COc1cc(NC(=O)c2c(OC)cccc2OC)ccc1NC(=O)c1cc2ccccc2o1	72*	/	/	/	/	/
CCOC(=O)c1sc(NCCNc2nc(C)c(C(=O)OCC)s2)nc1C	1	/	/	/	/	/
Cc1cc(C)cc(NC(=O)C(OC(=O)c2sccc2C)c2ccccc2)c1 (stereo unspecified)	5	105	3	14	-11	-6
COc1ccccc1C(=O)Nc1sc2c(c1C(N)=O)CCCC2	55*	/	/	/	/	/
O=C(N/N=C/C(Br)=C/c1ccccc1)c1n[nH]c2c1CCC2	18	137*	0	8	-2	0
CN(C)c1ccc(NC(=O)c2ccc(COc3cccc(Cl)c3)o2)cc1	71*	96	-21	9	-6	1
Cc1cc(/C(O)=C2\C(=O)C(=O)N(CCN(C)C)C2c2ccncc2)ccc1OCc1ccccc1 (stereo unspecified)	-2	98	11	24	21	71*
CC(C)CN(C(=O)COC(=O)CCc1c[nH]c2ccccc12)C1CCS(=O)(=O)C1 (stereo unspecified)	6	113	-13	14	0	10
O=C(Nc1ccc2c(c1)OCCO2)c1cncc(Br)c1	18	66	-3	6	-4	6
O=C(CNC(=O)C12CC3CC(CC(C3)C1)C2)Nc1ncccc1O	-1	/	/	/	/	/
COc1cccc(OCCNc2cc(Cl)ccc2[N+](=O)[O-])c1	2	88	4	7	6	14
O=C1C=C(Nc2ccccc2O)c2ccccc2C1=O	72*	100	-2	5	-3	1
COC(=O)c1cc(Cl)c(NC(=O)c2cc3ccccc3o2)cc1OC	9	102	0	15	0	-8
Nn1c(SCC(=O)N2CCc3ccccc3C2)nnc1-c1cccs1	-1	101	19	20	17	52*
CC(=O)c1ccc(NC(=O)C2=CC(c3cccs3)=NS(=O)(=O)N2C)cc1	0	/	/	/	/	/
Cc1ccc(CSC2=NCCN2C(=O)c2ccco2)cc1	0	83	-10	1	-5	41*
O=C(Nc1nc(-c2ccccn2)cs1)c1cc2ccccc2o1	29	103	11	14	13	9
Oc1[nH]c2ccccc2c1C=Nc1ccc2c(c1)OCCO2	/	70	-1	7	-5	16
SMILES	AHR activator	STAT3 act	FXIa inh	FXIIa inh	thrombin 1536	KLK5 inh
CC1(C)CC(NC(=O)c2cc(S(=O)(=O)N3CCOCC3)ccc2Cl)CC(C)(C)N1	1	/	/	/	/	/
O=C(/C=C\c1ccccc1[N+](=O)[O-])Nc1ccccc1	40	99	-3	13	-1	/
Cc1nnc(NC(=O)c2cccc(F)c2)s1	1	94	4	16	7	44*
O=C(/C=C/Nc1ccc(F)cc1Br)c1ccccc1	51*	27	10	21	1	-6
CC(=O)Nc1nnc(-c2ccc3c(c2)CCCC3)o1	59*	101	3	5	-2	-26
CCOC(=O)c1ccc(NC(=O)NNS(=O)(=O)c2cc(OC)ccc2OC)cc1	3	/	/	/	/	/
CSc1nnc(C)c(/C=C/Nc2ccc(Cl)cc2)n1	50*	119	-1	-4	-2	1
O=C1c2ccccc2C(=O)N1CSc1nnc2c3ccccc3n(CCc3ccccc3)c2n1	-7	86	0	14	2	4
O=C(NCCc1ccc(Cl)cc1)c1cc(-c2ccccn2)nc2ccccc12	13	/	/	/	/	/
O=C1CN(C(=O)CNC(=O)c2ccc(Cl)cc2Cl)CCN1	0	/	/	/	/	/
O=C(N/N=C/c1cc2c(c([N+](=O)[O-])c1)OCO2)c1ccncc1	61*	/	/	/	/	/
CC(=O)c1sc(Nc2ccccn2)nc1C	61*	87	0	16	-7	-11
Cc1ccc2c(c1)/C(=C/c1ccccc1F)C(=O)N2	68*	/	/	/	/	/
O=C(Nc1ccc2nc(-c3cccnc3)[nH]c2c1)c1ccco1	-2	93	-9	-2	0	-2
Cc1ccc2cccc(NC(=S)NC(=O)c3ccn(C)n3)c2n1	43	127	0	8	-6	-13
CC(=O)c1ccccc1NC(=O)COC(=O)c1cc2ccccc2[nH]1	26	/	/	/	/	/
COC(=O)c1ccccc1NC(=O)c1cc2sccc2n1C	65*	85	-1	0	1	-14
O=C(/C=C/c1cccs1)Nc1nccs1	21	85	-5	-2	-2	-5
Fc1ccc2c(c1)C(c1ccncc1)=NNC(c1ccccc1)=N2	8	102	6	13	-7	-9
CCOc1cc(/C=N/Nc2nc(Nc3ccccc3)nc(N3CCCCC3)n2)ccc1OCC(=O)O	7	99	24	19	-9	45*
CSc1nnc(C)c(/C=C/Nc2ccc(F)cc2)n1	37	100	7	6	5	4
CC(C)=CCN1CCN(Cc2cc(F)ccc2-n2nc(C)cc2C)CC1CCO (stereo unspecified)	-3	106	-2	11	-12	1
O=C1C2CCCN2C(c2ccccc2F)N1c1ccc(Cl)cc1 (stereo unspecified)	52*	110	6	15	2	10
COCCN=c1scc(-c2ccccc2)n1/N=C/c1c[nH]c2ccccc12	55*	101	0	11	-5	-4
CCOC(=O)c1c(C)n(CCOc2ccccc2)c2ccc(O)cc12	51*	/	/	/	/	/
CCCC(=O)Nc1nc(-c2ccccc2)ns1	70*	108	4	3	-1	7
O=C(Oc1cncc(Cl)c1)c1ccco1	-1	104	84*	61*	21	42*
Cc1cc[n+](Cc2ccccc2)c(N)c1	3	/	/	/	/	/
O=C(CNC(=O)c1ccccc1)NCC(=O)OCC(=O)c1ccc(F)cc1	-3	80	20	31	16	80*
Cc1cc(OCCn2ccnc2)ccc1C(C)C	64*	89	10	16	4	-14
